Assay results: publication PMC9660540 (Clinical Cancer Research, 2022)

What was measured:
[1] = Causally related adverse events, phase Ia/Ib study in patients with solid tumors; type: in vivo, human
Method in brief: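 Expansion cohorts received nanosuspension at 100 mg once daily. The safety set was all patients given ≥1 dose, classified by the treatment actually received. Treatment was delayed or reduced for grade ≥3 or clinically significant nonhematologic toxicity.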

[2] = tested on: metastatic castration-resistant prostate cancer (mCRPC); assay: Tumor response; type: in vivo, human

Cc1cc(-c2nnc(N)nc2-c2ccc(F)cc2)cc(Cl)n1 [AZD4635]
Causally related AE grade ≥3: Abdominal pain ([1]; Other Post-IO): 0 n (%) | Causally related AE grade ≥3: Anemia ([1]; Other Post-IO): 1 (4.8) n (%) | Causally related AE grade ≥3: Arthralgia ([1]; Other Post-IO): 0 n (%) | Causally related AE grade ≥3: Blood creatinine increased ([1]; Other Post-IO): 0 n (%) | Causally related AE grade ≥3: CRP increased ([1]; Other Post-IO): 0 n (%) | Causally related AE grade ≥3: Dermatitis psoriasiform ([1]; Other Post-IO): 0 n (%) | Causally related AE grade ≥3: Diarrhea ([1]; Other Post-IO): 0 n (%) | Causally related AE grade ≥3: Dizziness ([1]; Other Post-IO): 0 n (%) | Causally related AE grade ≥3: Dyspnea ([1]; Other Post-IO): 1 (4.8) n (%) | Causally related AE grade ≥3: Fatigue ([1]; Other Post-IO): 1 (4.8) n (%) | Causally related AE grade ≥3: Headache ([1]; Other Post-IO): 0 n (%) | Causally related AE grade ≥3: Hyperglycemia ([1]; Other Post-IO): 0 n (%) | Causally related AE grade ≥3: Hypertension ([1]; Other Post-IO): 0 n (%) | Causally related AE grade ≥3: Hypophosphatemia ([1]; Other Post-IO): 0 n (%) | Causally related AE grade ≥3: Insomnia ([1]; Other Post-IO): 0 n (%) | Causally related AE grade ≥3: Lipase increased ([1]; Other Post-IO): 0 n (%) | Causally related AE grade ≥3: Lymphocyte count decreased ([1]; Other Post-IO): 1 (4.8) n (%) | Causally related AE grade ≥3: Myositis ([1]; Other Post-IO): 0 n (%) | Causally related AE grade ≥3: Nausea ([1]; Other Post-IO): 0 n (%) | Causally related AE grade ≥3: Neutrophil count decreased ([1]; Other Post-IO): 0 n (%) | Causally related AE grade ≥3: Obliterative bronchiolitis ([1]; Other Post-IO): 0 n (%) | Causally related AE grade ≥3: Rash ([1]; Other Post-IO): 0 n (%) | Causally related AE grade ≥3: Sudden death ([1]; Other Post-IO): 0 n (%) | Causally related AE grade ≥3: Type I diabetes mellitus ([1]; Other Post-IO): 0 n (%) | Causally related AE grade ≥3: Vomiting ([1]; Other Post-IO): 0 n (%) | ≥Grade 3 causally related AE ([1]; Other Post-IO): 1 (4.8) n (%) | Causally related AE grade ≥3: ALT increased ([1]; Total): 0 n (%) | Causally related AE grade ≥3: Abdominal pain ([1]; Total): 2 (1.4) n (%) | Causally related AE grade ≥3: Anemia ([1]; Total): 4 (2.7) n (%) | Causally related AE grade ≥3: Arthralgia ([1]; Total): 1 (0.7) n (%) | Causally related AE grade ≥3: Blood creatinine increased ([1]; Total): 0 n (%) | Causally related AE grade ≥3: CRP increased ([1]; Total): 1 (0.7) n (%) | Causally related AE grade ≥3: Dermatitis psoriasiform ([1]; Total): 0 n (%) | Causally related AE grade ≥3: Diarrhea ([1]; Total): 1 (0.7) n (%) | Causally related AE grade ≥3: Dizziness ([1]; Total): 0 n (%) | Causally related AE grade ≥3: Dyspnea ([1]; Total): 1 (0.7) n (%) | Causally related AE grade ≥3: Fatigue ([1]; Total): 6 (4.1) n (%) | Causally related AE grade ≥3: Headache ([1]; Total): 1 (0.7) n (%) | Causally related AE grade ≥3: Hyperglycemia ([1]; Total): 0 n (%) | Causally related AE grade ≥3: Hypertension ([1]; Total): 2 (1.4) n (%) | Causally related AE grade ≥3: Hypophosphatemia ([1]; Total): 0 n (%) | Causally related AE grade ≥3: Insomnia ([1]; Total): 1 (0.7) n (%) | Causally related AE grade ≥3: Lipase increased ([1]; Total): 0 n (%) | Causally related AE grade ≥3: Lymphocyte count decreased ([1]; Total): 1 (0.7) n (%) | Causally related AE grade ≥3: Myositis ([1]; Total): 0 n (%) | Causally related AE grade ≥3: Nausea ([1]; Total): 1 (0.7) n (%) | Causally related AE grade ≥3: Neutrophil count decreased ([1]; Total): 0 n (%) | Causally related AE grade ≥3: Obliterative bronchiolitis ([1]; Total): 0 n (%) | Causally related AE grade ≥3: Rash ([1]; Total): 0 n (%) | Causally related AE grade ≥3: Sudden death ([1]; Total): 1 (0.7) n (%) | Causally related AE grade ≥3: Type I diabetes mellitus ([1]; Total): 0 n (%) | Causally related AE grade ≥3: Vomiting ([1]; Total): 2 (1.4) n (%) | ≥Grade 3 causally related AE ([1]; Total): 19 (12.9) n (%) | Treatment-related AEs of grade 3 or greater severity, patients ([1]; all tumor cohorts): 12.9% | Causally related AE grade ≥3: ALT increased ([1]; mCRPC IO-naïve): 0 n (%) | Causally related AE grade ≥3: Abdominal pain ([1]; mCRPC IO-naïve): 1 (1.5) n (%) | Causally related AE grade ≥3: Anemia ([1]; mCRPC IO-naïve): 3 (4.6) n (%) | Causally related AE grade ≥3: Arthralgia ([1]; mCRPC IO-naïve): 1 (1.5) n (%) | Causally related AE grade ≥3: Blood creatinine increased ([1]; mCRPC IO-naïve): 0 n (%) | Causally related AE grade ≥3: CRP increased ([1]; mCRPC IO-naïve): 1 (1.5) n (%) | Causally related AE grade ≥3: Dermatitis psoriasiform ([1]; mCRPC IO-naïve): 0 n (%) | Causally related AE grade ≥3: Diarrhea ([1]; mCRPC IO-naïve): 0 n (%) | Causally related AE grade ≥3: Dizziness ([1]; mCRPC IO-naïve): 0 n (%) | Causally related AE grade ≥3: Dyspnea ([1]; mCRPC IO-naïve): 0 n (%) | Causally related AE grade ≥3: Fatigue ([1]; mCRPC IO-naïve): 1 (1.5) n (%) | Causally related AE grade ≥3: Headache ([1]; mCRPC IO-naïve): 1 (1.5) n (%) | Causally related AE grade ≥3: Hyperglycemia ([1]; mCRPC IO-naïve): 0 n (%) | Causally related AE grade ≥3: Hypertension ([1]; mCRPC IO-naïve): 0 n (%) | Causally related AE grade ≥3: Hypophosphatemia ([1]; mCRPC IO-naïve): 0 n (%) | Causally related AE grade ≥3: Insomnia ([1]; mCRPC IO-naïve): 1 (1.5) n (%) | Causally related AE grade ≥3: Lipase increased ([1]; mCRPC IO-naïve): 0 n (%) | Causally related AE grade ≥3: Lymphocyte count decreased ([1]; mCRPC IO-naïve): 0 n (%) | Causally related AE grade ≥3: Myositis ([1]; mCRPC IO-naïve): 0 n (%) | Causally related AE grade ≥3: Nausea ([1]; mCRPC IO-naïve): 1 (1.5) n (%) | Causally related AE grade ≥3: Neutrophil count decreased ([1]; mCRPC IO-naïve): 0 n (%) | Causally related AE grade ≥3: Obliterative bronchiolitis ([1]; mCRPC IO-naïve): 0 n (%) | Causally related AE grade ≥3: Rash ([1]; mCRPC IO-naïve): 0 n (%) | Causally related AE grade ≥3: Sudden death ([1]; mCRPC IO-naïve): 0 n (%) | Causally related AE grade ≥3: Type I diabetes mellitus ([1]; mCRPC IO-naïve): 0 n (%) | Causally related AE grade ≥3: Vomiting ([1]; mCRPC IO-naïve): 1 (1.5) n (%) | ≥Grade 3 causally related AE ([1]; mCRPC IO-naïve): 9 (13.8) n (%) | Tolerability ([1]; monotherapy and in combination with durvalumab, all patients): well tolerated | Disease control rate (DCR; CR, PR, or SD for at least 22 weeks) ([2]; mCRPC): 18.0% | Duration of response ([2]; mCRPC responders, monotherapy and plus durvalumab together): 2.3 to 34.0 months | Tumor responses ([2]; mCRPC, responders/evaluable): 2/39 | Confirmed PR ([2]; mCRPC, tumor response–evaluable population): 2 patients
